Test results from ChEMBL document CHEMBL2424622, “Development of amino-pyrimidine inhibitors of c-Jun N-terminal kinase (JNK): kinase profiling guided optimization of a 1,2,3-benzotriazole lead” (Bioorg Med Chem Lett, 2013).

Legend:
[1] = biological target: Death-associated protein kinase 1 (Homo sapiens, UniProt P53355); assay: Competitive binding affinity to DAPK1 (unknown origin) at 10 uM in presence of ATP relative to control
[2] = test system: Receptor-type tyrosine-protein kinase FLT3 (Homo sapiens), P36888 [UNDEFINED MUTATION]; assay: Competitive binding affinity to FLT3 ITD mutant (unknown origin) at 10 uM in presence of ATP relative to control
Chain of Receptor-type tyrosine-protein kinase FLT3 (Homo sapiens), P36888 [UNDEFINED MUTATION] (P36888 whole entry, looked up, change not shown): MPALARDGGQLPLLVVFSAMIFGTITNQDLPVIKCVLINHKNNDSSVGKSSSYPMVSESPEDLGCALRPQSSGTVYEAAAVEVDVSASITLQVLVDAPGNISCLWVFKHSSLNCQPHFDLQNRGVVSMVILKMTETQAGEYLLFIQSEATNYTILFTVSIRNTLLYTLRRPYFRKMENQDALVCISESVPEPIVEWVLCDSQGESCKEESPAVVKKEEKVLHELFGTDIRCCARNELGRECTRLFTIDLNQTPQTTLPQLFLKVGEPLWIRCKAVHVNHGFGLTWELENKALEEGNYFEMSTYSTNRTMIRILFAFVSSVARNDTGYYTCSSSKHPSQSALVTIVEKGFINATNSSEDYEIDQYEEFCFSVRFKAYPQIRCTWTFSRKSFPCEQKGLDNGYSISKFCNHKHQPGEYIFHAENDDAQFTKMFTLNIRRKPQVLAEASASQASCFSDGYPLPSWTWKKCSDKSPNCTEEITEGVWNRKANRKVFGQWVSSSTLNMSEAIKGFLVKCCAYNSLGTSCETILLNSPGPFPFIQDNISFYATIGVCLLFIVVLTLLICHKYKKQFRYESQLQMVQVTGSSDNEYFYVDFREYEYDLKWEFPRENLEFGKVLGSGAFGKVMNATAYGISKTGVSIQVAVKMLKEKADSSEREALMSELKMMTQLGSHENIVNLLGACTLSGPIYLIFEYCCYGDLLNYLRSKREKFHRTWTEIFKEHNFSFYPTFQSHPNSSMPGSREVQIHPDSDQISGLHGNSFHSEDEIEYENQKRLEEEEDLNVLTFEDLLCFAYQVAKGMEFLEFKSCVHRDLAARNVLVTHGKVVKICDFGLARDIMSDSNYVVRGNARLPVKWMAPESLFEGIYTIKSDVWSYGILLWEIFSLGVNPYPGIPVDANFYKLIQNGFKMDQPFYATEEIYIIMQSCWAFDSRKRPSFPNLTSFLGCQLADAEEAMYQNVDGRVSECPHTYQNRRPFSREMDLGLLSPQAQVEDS

[3] = biological target: Serine/threonine-protein kinase tousled-like 2 (Homo sapiens) (UniProt Q86UE8); assay: Competitive binding affinity to TLK2 (unknown origin) at 10 uM in presence of ATP relative to control
Chain of Serine/threonine-protein kinase tousled-like 2 (Homo sapiens) (Q86UE8 whole entry, looked up): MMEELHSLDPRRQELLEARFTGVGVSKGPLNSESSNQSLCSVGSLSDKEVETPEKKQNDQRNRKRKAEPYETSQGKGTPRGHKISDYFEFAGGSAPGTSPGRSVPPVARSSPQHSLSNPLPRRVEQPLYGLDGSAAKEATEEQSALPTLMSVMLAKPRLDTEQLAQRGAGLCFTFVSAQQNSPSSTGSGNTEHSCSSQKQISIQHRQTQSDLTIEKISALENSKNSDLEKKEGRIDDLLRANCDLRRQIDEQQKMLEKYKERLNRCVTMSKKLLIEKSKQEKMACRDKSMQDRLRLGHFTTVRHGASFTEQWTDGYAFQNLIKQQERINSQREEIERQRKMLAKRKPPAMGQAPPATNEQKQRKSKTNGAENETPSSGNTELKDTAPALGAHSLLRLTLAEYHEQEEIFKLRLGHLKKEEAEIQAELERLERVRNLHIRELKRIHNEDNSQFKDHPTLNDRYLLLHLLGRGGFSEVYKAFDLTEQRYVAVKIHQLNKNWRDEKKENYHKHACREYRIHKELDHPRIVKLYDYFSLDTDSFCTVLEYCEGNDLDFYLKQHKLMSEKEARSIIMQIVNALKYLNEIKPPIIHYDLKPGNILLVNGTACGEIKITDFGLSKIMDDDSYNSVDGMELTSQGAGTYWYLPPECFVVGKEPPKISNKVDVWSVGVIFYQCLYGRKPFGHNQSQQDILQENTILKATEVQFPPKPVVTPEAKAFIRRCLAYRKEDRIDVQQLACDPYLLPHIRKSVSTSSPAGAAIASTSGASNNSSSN

[4] = biological target: Dual specificity testis-specific protein kinase 1 (Homo sapiens) (UniProt Q15569); assay: Competitive binding affinity to TESK1 (unknown origin) at 10 uM in presence of ATP relative to control
Chain of Dual specificity testis-specific protein kinase 1 (Homo sapiens) (Q15569 whole entry, looked up): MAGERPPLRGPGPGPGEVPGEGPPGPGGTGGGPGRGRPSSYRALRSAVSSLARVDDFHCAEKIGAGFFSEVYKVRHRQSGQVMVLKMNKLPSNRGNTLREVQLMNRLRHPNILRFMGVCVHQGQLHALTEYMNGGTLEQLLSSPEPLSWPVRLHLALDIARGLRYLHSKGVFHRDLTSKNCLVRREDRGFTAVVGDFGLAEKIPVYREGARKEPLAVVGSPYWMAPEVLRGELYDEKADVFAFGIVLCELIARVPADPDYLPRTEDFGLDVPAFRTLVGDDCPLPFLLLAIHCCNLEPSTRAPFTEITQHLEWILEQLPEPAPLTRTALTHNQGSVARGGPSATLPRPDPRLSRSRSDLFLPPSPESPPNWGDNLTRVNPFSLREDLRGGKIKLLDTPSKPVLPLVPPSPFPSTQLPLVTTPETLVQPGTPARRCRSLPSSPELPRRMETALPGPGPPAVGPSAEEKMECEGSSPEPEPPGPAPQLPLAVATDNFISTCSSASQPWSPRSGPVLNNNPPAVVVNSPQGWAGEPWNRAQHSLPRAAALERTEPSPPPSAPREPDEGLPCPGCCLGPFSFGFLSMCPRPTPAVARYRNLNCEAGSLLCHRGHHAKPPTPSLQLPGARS

[5] = biological target: Activated CDC42 kinase 1 (Homo sapiens) (UniProt Q07912); assay: Competitive binding affinity to TNK2 (unknown origin) at 10 uM in presence of ATP relative to control
Chain of Activated CDC42 kinase 1 (Homo sapiens) (Q07912 whole entry, looked up): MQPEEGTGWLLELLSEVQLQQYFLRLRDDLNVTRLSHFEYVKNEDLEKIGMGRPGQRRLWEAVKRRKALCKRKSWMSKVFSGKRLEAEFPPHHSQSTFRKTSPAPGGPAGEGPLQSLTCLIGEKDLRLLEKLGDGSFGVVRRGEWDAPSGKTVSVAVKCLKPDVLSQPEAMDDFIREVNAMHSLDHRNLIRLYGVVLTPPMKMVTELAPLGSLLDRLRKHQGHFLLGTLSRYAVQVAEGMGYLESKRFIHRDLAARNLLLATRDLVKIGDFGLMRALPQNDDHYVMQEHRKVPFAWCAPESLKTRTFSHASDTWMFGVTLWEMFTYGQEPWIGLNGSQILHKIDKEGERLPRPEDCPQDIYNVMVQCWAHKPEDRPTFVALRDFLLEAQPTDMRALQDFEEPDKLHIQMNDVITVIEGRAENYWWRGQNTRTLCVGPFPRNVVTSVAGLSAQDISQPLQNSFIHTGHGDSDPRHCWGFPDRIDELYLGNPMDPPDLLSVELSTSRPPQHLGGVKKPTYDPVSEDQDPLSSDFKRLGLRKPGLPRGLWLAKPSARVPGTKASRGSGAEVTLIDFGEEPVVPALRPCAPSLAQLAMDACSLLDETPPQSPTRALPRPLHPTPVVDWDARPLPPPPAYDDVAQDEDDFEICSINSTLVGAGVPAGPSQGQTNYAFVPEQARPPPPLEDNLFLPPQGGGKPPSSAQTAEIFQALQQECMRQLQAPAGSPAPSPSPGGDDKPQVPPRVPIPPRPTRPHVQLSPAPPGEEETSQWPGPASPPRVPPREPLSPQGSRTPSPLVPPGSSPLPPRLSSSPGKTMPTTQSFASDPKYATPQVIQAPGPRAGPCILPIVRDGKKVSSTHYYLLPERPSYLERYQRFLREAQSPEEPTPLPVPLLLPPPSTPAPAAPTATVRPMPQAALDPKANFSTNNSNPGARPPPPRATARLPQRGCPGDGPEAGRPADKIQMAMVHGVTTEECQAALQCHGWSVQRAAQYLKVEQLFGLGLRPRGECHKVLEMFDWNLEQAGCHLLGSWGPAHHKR

[6] = biological target: T1, Serine/threonine-protein kinase BRSK2 (Homo sapiens) (UniProt Q8IWQ3); assay: Competitive binding affinity to BRSK2 (unknown origin) at 10 uM in presence of ATP relative to control
T1 sequence (whole entry): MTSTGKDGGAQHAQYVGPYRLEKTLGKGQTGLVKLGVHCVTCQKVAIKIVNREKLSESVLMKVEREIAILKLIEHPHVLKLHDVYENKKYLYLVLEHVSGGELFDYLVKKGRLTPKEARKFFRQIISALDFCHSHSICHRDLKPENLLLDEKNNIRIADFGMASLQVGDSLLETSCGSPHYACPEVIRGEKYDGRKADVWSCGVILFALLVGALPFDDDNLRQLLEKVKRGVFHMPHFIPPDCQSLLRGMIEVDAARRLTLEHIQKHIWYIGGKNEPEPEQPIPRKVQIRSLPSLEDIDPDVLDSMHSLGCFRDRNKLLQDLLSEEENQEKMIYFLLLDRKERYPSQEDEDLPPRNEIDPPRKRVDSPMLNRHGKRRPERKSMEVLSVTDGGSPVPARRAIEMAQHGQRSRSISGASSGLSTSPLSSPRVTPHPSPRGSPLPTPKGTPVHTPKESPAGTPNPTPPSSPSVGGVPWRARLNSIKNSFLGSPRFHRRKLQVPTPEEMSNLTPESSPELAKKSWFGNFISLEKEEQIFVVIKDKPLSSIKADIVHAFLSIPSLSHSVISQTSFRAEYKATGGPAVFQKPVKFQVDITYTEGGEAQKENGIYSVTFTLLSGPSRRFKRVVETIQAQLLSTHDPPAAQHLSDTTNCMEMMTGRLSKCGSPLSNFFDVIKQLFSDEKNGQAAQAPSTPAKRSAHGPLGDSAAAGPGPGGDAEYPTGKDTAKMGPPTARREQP

[7] = biological target: Mitogen-activated protein kinase 3 (Homo sapiens, UniProt P27361); assay: Competitive binding affinity to ERK1 (unknown origin) at 10 uM in presence of ATP relative to control
Chain of Mitogen-activated protein kinase 3 (P27361 whole entry): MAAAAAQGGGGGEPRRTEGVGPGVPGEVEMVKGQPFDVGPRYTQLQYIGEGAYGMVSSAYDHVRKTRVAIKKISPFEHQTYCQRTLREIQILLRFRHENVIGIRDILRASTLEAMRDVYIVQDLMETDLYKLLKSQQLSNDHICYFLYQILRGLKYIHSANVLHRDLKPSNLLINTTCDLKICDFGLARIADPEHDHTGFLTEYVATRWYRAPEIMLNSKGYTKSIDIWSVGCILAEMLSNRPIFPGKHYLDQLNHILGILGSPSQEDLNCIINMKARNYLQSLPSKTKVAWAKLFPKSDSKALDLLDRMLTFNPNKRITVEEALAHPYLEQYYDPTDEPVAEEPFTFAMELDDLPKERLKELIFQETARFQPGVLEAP
In short: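 In vitro ATP-site competition binding assay, part of profiling against a diverse panel of 128 kinases. Each compound was tested at a single concentration of 10 µM. Kinome selectivity was summarized as S15 selectivity scores.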

[8] = biological target: T2, Cyclin-dependent kinase 11A (Homo sapiens) (UniProt Q9UQ88); assay: Competitive binding affinity to CDC2L2 (unknown origin) at 10 uM in presence of ATP relative to control
T2 sequence (whole entry): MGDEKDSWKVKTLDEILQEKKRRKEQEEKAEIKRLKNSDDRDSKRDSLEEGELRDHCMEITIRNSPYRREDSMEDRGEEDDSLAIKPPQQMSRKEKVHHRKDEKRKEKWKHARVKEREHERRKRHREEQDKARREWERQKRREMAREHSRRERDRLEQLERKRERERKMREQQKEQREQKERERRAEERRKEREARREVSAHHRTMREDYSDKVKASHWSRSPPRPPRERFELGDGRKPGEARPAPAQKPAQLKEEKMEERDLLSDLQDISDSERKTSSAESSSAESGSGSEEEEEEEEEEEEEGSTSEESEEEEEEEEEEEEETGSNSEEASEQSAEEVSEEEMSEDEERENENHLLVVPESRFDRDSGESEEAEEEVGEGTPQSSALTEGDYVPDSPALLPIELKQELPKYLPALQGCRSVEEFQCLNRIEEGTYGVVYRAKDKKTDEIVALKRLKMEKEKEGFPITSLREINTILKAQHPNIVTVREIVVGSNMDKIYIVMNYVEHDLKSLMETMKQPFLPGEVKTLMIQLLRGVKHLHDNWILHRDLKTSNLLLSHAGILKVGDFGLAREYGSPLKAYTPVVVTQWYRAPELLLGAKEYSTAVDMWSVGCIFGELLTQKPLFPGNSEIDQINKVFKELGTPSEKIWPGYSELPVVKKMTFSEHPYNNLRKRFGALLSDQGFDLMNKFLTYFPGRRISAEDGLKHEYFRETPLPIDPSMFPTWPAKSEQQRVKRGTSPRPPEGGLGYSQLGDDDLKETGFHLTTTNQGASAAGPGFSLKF
In short: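 In vitro ATP-site competition binding format, run as one member of a diverse 128-kinase profiling panel. Each compound was tested at a single concentration across the whole panel.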

[9] = biological target: Interferon-induced, double-stranded RNA-activated protein kinase (Homo sapiens, UniProt P19525); assay: Competitive binding affinity to PRKR (unknown origin) at 10 uM in presence of ATP relative to control
Chain of Interferon-induced, double-stranded RNA-activated protein kinase (P19525 whole entry): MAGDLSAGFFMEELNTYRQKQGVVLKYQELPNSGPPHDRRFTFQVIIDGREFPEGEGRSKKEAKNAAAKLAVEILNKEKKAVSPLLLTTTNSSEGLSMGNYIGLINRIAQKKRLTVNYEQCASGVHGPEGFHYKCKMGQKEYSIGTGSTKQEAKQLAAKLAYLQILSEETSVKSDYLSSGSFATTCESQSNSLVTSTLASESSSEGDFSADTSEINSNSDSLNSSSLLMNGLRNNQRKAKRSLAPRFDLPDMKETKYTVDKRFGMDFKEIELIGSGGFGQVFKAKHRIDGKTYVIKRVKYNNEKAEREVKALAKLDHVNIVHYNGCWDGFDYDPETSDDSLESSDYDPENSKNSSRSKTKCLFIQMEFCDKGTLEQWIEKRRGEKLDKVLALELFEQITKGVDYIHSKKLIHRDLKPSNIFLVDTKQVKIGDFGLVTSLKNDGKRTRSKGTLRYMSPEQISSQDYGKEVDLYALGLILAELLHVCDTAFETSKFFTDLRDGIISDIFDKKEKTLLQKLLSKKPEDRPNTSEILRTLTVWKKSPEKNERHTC

[10] = biological target: Cyclin-dependent kinase 9 (Homo sapiens) (UniProt P50750); assay: Competitive binding affinity to CDK9 (unknown origin) at 10 uM in presence of ATP relative to control
Chain of Cyclin-dependent kinase 9 (Homo sapiens) (P50750 whole entry): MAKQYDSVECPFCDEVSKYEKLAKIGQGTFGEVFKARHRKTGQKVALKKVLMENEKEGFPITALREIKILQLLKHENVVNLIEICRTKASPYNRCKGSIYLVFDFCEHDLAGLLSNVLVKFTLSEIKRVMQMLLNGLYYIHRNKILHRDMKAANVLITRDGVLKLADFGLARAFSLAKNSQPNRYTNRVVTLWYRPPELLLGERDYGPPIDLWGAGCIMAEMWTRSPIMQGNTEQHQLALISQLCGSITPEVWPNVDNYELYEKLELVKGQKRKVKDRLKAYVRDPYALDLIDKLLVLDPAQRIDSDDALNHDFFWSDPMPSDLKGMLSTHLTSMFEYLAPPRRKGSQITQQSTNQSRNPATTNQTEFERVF

inhibition [2] [%] | inhibition [3] [%] | inhibition [4] [%] | inhibition [5] [%] | inhibition [6] [%] | inhibition [7] [%] | inhibition [8] [%] | inhibition [9] [%] | inhibition [10] [%] | Structure (SMILES) | inhibition [1] [%]
100 | < 50 | 82 | < 50 | < 50 | < 50 | 97 | 100 | 82 | O[C@H]1CC[C@H](Nc2nccc(-n3ncc4ccccc43)n2)CC1 | < 50
< 50 | < 50 | 82 | < 50 | < 50 | < 50 | 95 | 95 | 85 | O[C@H]1CC[C@H](Nc2nccc(-n3ccc4ccccc43)n2)CC1 | < 50
100 | 96 | 98 | < 50 | 69 | 80 | – | – | – | O[C@H]1CC[C@H](Nc2nccc(-c3n[nH]c4ccccc34)n2)CC1 | –
98 | < 50 | < 50 | < 50 | < 50 | < 50 | 100 | 100 | 96 | O[C@H]1CC[C@H](Nc2nccc(-n3nnc4ccccc43)n2)CC1 | 98
– | – | – | – | – | > 85 | > 85 | – | – | CS(=O)(=O)CCCOc1cccc2c1ccn2-c1ccnc(N[C@H]2CC[C@H](C(=O)N3CCC(O)CC3)CC2)n1 | > 85
